From BindingDB's records for doi:10.1128/AAC.00443-09 (University of Medicine and Dentistry of New Jersey, 2009)

Key:
[1] = biological target: 1,3-beta-glucan synthase (Candida glabrata, UniProt F5BCZ9, F659V); experiment: Inhibition of Candida glabrata isolate 234 1,3-beta-D-glucan synthase wild type Fks1p/Fks2p F659V mutant
Method in brief: (§1)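 Cells grown in YPD broth at 35°C with vigorous shaking to early stationary phase. Membrane protein extracted and glucan synthase partially purified by product entrapment. Filtration polymerization assay measured [3H]glucose incorporation into product, started by adding enzyme. Echinocandin serial dilutions spanned 0.01–10,000 ng/ml, with 1% DMSO controls for anidulafungin. IC50 from variable-slope sigmoidal fit.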

[2] = biological target: 1,3-beta-glucan synthase (Candida glabrata, UniProt E2GKZ4, D632E); experiment: Inhibition of Candida glabrata isolate 3169 1,3-beta-D-glucan synthase Fks1p D632E mutant/wild type Fks2p; method in brief: as §1
[3] = biological target: 1,3-beta-glucan synthase (Candida glabrata, UniProt F5BCZ9, D666E); experiment: Inhibition of Candida glabrata isolate 42031 1,3-beta-D-glucan synthase wild type Fks1p/Fks2p D666E mutant; method in brief: as §1
1,3-beta-glucan synthase (Candida glabrata, UniProt F5BCZ9, D666E), sequence (F5BCZ9 entry or part of it D666E): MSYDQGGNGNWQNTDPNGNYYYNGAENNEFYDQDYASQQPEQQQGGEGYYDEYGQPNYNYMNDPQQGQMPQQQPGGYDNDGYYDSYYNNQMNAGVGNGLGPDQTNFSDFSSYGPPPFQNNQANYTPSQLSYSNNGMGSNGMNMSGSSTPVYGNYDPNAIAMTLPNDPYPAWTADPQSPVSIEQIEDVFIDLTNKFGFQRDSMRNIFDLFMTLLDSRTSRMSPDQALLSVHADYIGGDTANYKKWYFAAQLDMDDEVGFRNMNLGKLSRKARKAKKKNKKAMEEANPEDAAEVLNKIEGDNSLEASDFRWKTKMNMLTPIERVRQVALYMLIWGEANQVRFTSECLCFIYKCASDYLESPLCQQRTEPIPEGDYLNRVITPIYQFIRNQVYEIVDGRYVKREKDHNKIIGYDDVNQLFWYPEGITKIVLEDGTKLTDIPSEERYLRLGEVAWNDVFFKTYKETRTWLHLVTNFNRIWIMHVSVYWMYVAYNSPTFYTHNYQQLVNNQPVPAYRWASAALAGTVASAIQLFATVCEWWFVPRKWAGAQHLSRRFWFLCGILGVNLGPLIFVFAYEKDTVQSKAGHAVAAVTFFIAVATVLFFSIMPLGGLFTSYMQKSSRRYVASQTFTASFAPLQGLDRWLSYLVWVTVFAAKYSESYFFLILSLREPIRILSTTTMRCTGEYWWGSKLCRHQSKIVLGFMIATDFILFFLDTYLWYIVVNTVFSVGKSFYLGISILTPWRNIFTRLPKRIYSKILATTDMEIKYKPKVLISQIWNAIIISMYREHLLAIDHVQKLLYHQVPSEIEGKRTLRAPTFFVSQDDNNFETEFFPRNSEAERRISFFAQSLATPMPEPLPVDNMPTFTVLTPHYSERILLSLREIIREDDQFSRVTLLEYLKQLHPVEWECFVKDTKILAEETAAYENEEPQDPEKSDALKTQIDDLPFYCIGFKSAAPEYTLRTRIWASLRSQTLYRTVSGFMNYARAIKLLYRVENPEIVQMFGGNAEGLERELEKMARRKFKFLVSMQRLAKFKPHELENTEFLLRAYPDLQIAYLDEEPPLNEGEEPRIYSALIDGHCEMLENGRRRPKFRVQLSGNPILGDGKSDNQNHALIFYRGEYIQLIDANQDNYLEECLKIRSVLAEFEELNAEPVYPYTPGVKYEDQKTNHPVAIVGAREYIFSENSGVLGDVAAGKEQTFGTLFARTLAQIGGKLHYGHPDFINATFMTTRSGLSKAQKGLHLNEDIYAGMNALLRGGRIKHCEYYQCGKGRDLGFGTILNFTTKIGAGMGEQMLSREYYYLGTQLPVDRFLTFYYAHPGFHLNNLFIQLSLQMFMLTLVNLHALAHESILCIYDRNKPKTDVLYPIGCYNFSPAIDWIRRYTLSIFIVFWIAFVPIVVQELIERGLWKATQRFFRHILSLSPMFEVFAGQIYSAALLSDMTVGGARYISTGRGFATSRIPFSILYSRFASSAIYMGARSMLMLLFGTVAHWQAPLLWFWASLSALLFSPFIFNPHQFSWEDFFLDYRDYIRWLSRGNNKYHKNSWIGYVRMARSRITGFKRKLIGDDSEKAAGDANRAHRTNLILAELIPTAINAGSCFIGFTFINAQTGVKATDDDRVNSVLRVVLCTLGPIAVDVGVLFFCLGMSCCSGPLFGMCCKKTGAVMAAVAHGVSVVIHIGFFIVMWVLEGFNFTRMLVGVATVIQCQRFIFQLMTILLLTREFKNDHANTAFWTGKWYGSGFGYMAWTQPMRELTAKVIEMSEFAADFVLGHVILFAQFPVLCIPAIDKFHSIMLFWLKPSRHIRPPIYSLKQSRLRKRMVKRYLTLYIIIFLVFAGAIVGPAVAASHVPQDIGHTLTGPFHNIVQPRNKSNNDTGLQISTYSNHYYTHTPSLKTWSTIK

[4] = biological target: 1,3-beta-glucan synthase (Candida glabrata, UniProt F5BCZ9, W1375L); experiment: Inhibition of Candida glabrata isolate 5416 1,3-beta-D-glucan synthase wild type Fks1p/Fks2p W1375L mutant; method in brief: as §1
[5] = biological target: 1,3-beta-glucan synthase (Candida glabrata, UniProt F5BCZ9, P667T); experiment: Inhibition of Candida glabrata isolate 51916 1,3-beta-D-glucan synthase wild type Fks1p/Fks2p P667T mutant; method in brief: as §1
[6] = biological target: 1,3-beta-glucan synthase (Candida glabrata, UniProt E2GKZ4, S629P); experiment: Inhibition of Candida glabrata isolate 5847 1,3-beta-D-glucan synthase Fks1p S629P mutant/wild type Fks2p; method in brief: as §1
[7] = biological target: 1,3-beta-glucan synthase (Candida glabrata, UniProt F5BCZ9, D666G); experiment: Inhibition of Candida glabrata isolate 41400 1,3-beta-D-glucan synthase wild type Fks1p/Fks2p D666G mutant; method in brief: as §1
[8] = biological target: 1,3-beta-glucan synthase (Candida glabrata, UniProt F5BCZ9, S663P); experiment: Inhibition of Candida glabrata isolate 3830 1,3-beta-D-glucan synthase wild type Fks1p/Fks2p S663P mutant; method in brief: as §1
[9] = biological target: 1,3-beta-glucan synthase (Candida glabrata, UniProt F5BCZ9, F659S); experiment: Inhibition of Candida glabrata isolate 41026 1,3-beta-D-glucan synthase wild type Fks1p/Fks2p F659S mutant; method in brief: as §1

1,3-beta-glucan synthase (Candida glabrata, UniProt F5BCZ9, F659V), sequence (F5BCZ9 entry or part of it F659V): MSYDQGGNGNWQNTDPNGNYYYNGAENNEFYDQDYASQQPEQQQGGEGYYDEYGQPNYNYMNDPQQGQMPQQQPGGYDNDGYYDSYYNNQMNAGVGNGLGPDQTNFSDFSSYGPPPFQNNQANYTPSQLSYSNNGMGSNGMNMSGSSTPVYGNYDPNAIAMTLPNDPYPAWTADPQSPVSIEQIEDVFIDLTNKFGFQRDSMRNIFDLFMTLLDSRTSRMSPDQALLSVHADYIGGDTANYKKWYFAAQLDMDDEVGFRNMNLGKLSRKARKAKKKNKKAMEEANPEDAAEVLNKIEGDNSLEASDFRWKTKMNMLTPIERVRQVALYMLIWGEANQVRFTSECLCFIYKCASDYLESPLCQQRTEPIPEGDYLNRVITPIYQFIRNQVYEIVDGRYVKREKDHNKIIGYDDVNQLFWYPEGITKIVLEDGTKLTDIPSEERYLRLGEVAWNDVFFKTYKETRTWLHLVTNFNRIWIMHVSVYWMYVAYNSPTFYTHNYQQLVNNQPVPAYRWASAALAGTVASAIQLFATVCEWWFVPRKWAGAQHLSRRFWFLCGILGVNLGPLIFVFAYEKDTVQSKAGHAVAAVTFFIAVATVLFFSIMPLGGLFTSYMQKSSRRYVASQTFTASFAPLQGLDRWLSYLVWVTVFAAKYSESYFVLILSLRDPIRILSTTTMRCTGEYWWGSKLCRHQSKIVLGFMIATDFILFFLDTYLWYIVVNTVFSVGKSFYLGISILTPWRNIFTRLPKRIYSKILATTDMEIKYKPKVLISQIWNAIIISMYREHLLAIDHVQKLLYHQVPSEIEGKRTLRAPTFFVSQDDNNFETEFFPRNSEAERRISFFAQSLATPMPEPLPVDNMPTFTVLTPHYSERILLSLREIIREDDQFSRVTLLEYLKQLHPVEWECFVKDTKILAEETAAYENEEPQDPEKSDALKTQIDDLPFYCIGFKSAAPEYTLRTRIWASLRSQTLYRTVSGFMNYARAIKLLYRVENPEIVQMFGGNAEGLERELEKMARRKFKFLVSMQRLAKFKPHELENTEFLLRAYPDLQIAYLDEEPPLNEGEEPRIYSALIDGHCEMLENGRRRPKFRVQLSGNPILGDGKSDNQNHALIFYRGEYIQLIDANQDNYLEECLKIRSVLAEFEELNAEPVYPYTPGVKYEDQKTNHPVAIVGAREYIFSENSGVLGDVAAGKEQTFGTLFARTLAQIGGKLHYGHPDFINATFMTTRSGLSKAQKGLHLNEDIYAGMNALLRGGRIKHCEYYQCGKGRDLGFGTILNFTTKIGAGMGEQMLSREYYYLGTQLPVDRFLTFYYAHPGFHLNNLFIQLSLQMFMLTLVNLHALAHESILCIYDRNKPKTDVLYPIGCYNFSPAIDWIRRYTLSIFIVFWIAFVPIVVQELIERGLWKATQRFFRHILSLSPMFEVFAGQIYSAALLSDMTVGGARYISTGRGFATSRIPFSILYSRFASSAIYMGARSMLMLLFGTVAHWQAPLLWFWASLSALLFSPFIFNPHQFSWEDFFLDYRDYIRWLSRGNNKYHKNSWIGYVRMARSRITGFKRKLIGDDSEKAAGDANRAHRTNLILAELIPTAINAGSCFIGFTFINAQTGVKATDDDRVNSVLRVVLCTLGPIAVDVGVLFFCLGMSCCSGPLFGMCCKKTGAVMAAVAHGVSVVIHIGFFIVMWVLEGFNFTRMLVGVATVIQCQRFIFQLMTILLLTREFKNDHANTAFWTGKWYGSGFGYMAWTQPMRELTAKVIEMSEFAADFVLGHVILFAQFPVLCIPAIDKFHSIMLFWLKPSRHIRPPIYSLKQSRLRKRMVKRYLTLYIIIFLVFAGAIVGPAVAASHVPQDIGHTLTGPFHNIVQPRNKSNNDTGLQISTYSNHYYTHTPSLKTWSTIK

CCC(C)CC(C)CCCCCCCCC(=O)N[C@H]1C[C@@H](O)[C@@H](NCCN)NC(=O)[C@@H]2[C@@H](O)CCN2C(=O)[C@H]([C@H](O)CCN)NC(=O)[C@H]([C@H](O)[C@@H](O)c2ccc(O)cc2)NC(=O)[C@@H]2C[C@@H](O)CN2C(=O)[C@H]([C@@H](C)O)NC1=O (some centres undefined) [CHEBI:474180]
IC50 [1]: 115 nM | IC50 [2]: 845 nM | IC50 [3]: 258 nM | IC50 [4]: 608 nM | IC50 [5]: 166 nM | IC50 [6]: 4990 nM | IC50 [7]: 507 nM | IC50 [8]: 5120 nM | IC50 [9]: 1060 nM
